We go through 11 molecules from ChEMBL document CHEMBL3351370, “Straightforward entry to pyrido[2,3-d]pyrimidine-2,4(1H,3H)-diones and their ADME properties” (Bioorg Med Chem, 2014).

In brackets after ≈: the same amount, converted by molar mass.

The test system of data set [1] is Liver microsome. The data set is described as follows: Stability in human liver microsomes assessed as metabolite formation at 8 uM at 37 degC in absence of NADPH and glucose-6-phosphate. Type of data set: ADME. The essentials:
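Negative control. Compound 8 µM with pooled human liver microsomes (45 donors, 0.5 mg protein/ml) in 0.1 M phosphate buffer pH 7.4 with 3 mM MgCl₂, without NADPH and glucose-6-phosphate. 37 °C, 350 rpm. Aliquots taken at 0, 10, 20 and 30 min and quenched in acetonitrile. Parent compound measured by HPLC (UV or fluorescence).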

The test system of data set [2] is Liver microsome. Briefly: Stability in human liver microsomes assessed as metabolite formation at 8 uM at 37 degC in presence of NADPH and glucose-6-phosphate. It is filed as ADME. The method in brief:
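Compound 8 µM with pooled human liver microsomes (45 donors, 0.5 mg protein/ml) in 0.1 M phosphate buffer pH 7.4 with 3 mM MgCl₂. Started by adding NADPH (1 mM) and glucose-6-phosphate (3 mM). 37 °C, 350 rpm. Aliquots at 0, 10, 20 and 30 min quenched in acetonitrile. Parent compound measured by HPLC-UV/fluorescence as % remaining; Clint from in vitro t1/2 method, scaled to human hepatic Clint.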
Background: Liver microsomes are a subcellular fraction often used to study metabolism.

Data set [3] can be described thus: Apparent permeability in human Caco2 cells. Conditions: Caco-2. Type of data set: ADME, cell-based.
Data set [4] in a line: Thermodynamic solubility in FaSSIF medium after 24 hrs by UV detection and HPLC method. Type of data set: physicochemical. Conditions: read-out: Therm_solubility. The method in brief: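 Excess solid added to FaSSIF (SIF powder in phosphate buffer), shaken 24 h at 175 rpm and 37 °C, then centrifuged at 20,817g for 15 min. Supernatant quantified by HPLC with UV detection. n = 3.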

Turning to `CC(C)CCNC(=O)c1cccnc1NCCC(C)C`, the Stability entry in the data set with Liver microsome [1] and in the data set with Liver microsome [2] was “Stable” each time.
For the molecule `O=C(NC1CCCCC1)c1cccnc1NC1CCCCC1`, in the data set on Liver microsome [1], the Stability result is reported as “Stable”. Besides, in the data set on Liver microsome [2], the Drug metabolism result is reported as “metabolite_detected”.
`CCCn1c(=O)c2cccnc2n(CCC)c1=O`: the Stability result in the data set with Liver microsome [1] and with Liver microsome [2] was “Stable” each time.
The Papp is the rate of passage across a membrane or cell layer, normalised by area and donor concentration. Turning to `C=CCOC(=O)c1cccnc1NC12CC3CC(CC(C3)C1)C2`, in data set [3], the Papp turned out to be 1.2 ×10⁻⁶ cm/s. For the same molecule, the Stability entry with Liver microsome [1] is listed as “Stable”. Besides, the solubility thermodynamic at 24 h in data set [4] stood at 20.7 µM (≈ 6.47 µg/mL). The Drug metabolism result in the data set with Liver microsome [2] is “metabolite_detected”.
In the case of `COc1ccc2c(c1)c(CC(=O)O)c(C)n2C(=O)c1ccc(Cl)cc1` [INDOMETHACIN], the Papp in data set [3] came out at 93.3 ×10⁻⁶ cm/s.
Turning to `C=CCNC(=O)c1cccnc1NCC=C`, the Stability entry with Liver microsome [1] and with Liver microsome [2] was “Stable” throughout.
As to `C=CCn1c(=O)c2cccnc2n(C2CCCCC2)c1=O`, the Stability result with Liver microsome [1] and in the data set on Liver microsome [2] was “Stable” throughout.
`C=CCNC(=O)c1cccnc1NC(C)(C)CC(C)(C)C`: the Stability entry in the data set with Liver microsome [1] was “Stable”. In addition, the Drug metabolism result in the data set on Liver microsome [2] is reported as “metabolite_detected”.
As to `C=CCn1c(=O)c2cccnc2n(CC=C)c1=O`, the Stability result with Liver microsome [1] and with Liver microsome [2] was “Stable” in each case.
`O=c1c2cccnc2n(Cc2ccccc2)c(=O)n1Cc1ccccc1`: the Stability entry in the data set on Liver microsome [1] and in the data set on Liver microsome [2] was “Stable” in each case.
As for `CC(C)CCn1c(=O)c2cccnc2n(CCC(C)C)c1=O`, in the data set with Liver microsome [1], the Stability entry is reported as “Stable”. Besides, in the data set with Liver microsome [2], the Drug metabolism result was “metabolite_detected”.
